Source: PubChem
bIAP activator: increases bovine intestinal alkaline phosphatase activity. actives 0.17% (n = 200,000). activation factor at 20 µM. AID 1016. purified bovine IAP, CDP-star luminescence, 30 min; active compounds read high; fold of DMSO-control signal, blank-subtracted;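 active means activation factor of 2 or more at 20 µM, a signal rise over negative controls twice the positive control's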
hIAP block: human IAP inhibition; purified IAP, CDP-Star luminescence, 30 min; inhibition, % at 10 µM; actives 0.12% (n = 330,000); AID 2544;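 active means inhibition reaching a set limit with compound at 10 µM in the primary screen, cut at about 35% in these data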;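 further: plate controls were DMSO wells with enzyme for no effect and no-enzyme buffer wells for full effect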
Target sequence (P09923 whole entry, looked up): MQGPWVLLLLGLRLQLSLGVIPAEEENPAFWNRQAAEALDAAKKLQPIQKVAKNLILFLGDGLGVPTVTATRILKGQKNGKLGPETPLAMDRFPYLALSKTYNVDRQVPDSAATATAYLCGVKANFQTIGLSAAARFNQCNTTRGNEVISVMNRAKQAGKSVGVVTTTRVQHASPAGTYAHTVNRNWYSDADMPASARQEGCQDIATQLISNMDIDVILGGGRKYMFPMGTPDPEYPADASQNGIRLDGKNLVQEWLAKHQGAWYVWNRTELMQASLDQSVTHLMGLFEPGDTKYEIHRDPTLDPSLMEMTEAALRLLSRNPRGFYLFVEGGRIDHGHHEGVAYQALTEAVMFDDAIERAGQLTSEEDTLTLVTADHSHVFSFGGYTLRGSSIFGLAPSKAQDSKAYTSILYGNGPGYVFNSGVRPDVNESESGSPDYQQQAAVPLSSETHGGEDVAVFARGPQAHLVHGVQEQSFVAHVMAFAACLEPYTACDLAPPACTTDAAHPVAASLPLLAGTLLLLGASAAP
mIAP block: mouse IAP inhibition; purified mouse IAP, CDP-Star luminescence, 30 min; inhibition, % at 10 µM; actives 0.2% (n = 330,000); AID 2806;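 active means inhibition of at least 40% at 10 µM in the primary screen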;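 further: plate controls were DMSO with enzyme for no effect and no enzyme wells for full effect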
hIAP act: increases human intestinal alkaline phosphatase activity | actives 0.16% (n = 330,000) | P09923 | activation factor at 10 µM | AID 2524 | purified human IAP, CDP-Star luminescence, 30 min; active compounds read high; 1 = vehicle-only enzyme, 0 = enzyme-free background;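 active means activation factor of the enzyme at least 2-fold when tested at 20 µM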
bIAP inhibitor: intestinal alkaline phosphatase (bovine) inhibition; purified bovine IAP, CDP-star luminescence, 30 min; inhibition, % at 20 µM; 190,000 tested, under 10 active; AID 1019;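 active means over 50% inhibition of intestinal alkaline phosphatase at 20 µM in the single-dose screen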
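test system = bovine IAP enzyme | medium = DEA buffer 100 mM, pH 9.8, with MgCl2 1.0 mM, ZnCl2 0.02 mM | detection = luminescence | dosing = single compound dose of 20 µM, 2% DMSO final | incubation = 30 min reaction at room temperature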
mIAP act: increases mouse intestinal alkaline phosphatase activity | muIAP, CDP-Star luminescence, 30 min; active compounds read high; 1 = vehicle-only enzyme signal, 0 = enzyme-free wells | activation factor at 10 µM | actives 0.24% (n = 330,000) | AID 2805;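 active means activation factor of at least 2 at 20 µM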
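also added = chemiluminescent substrate CDP-Star | test system = mouse IAP enzyme | signal = chemiluminescence readout | compound = DMSO-dissolved test compounds | incubation = 30 min at room temperature | benchmarks = DMSO wells, no-enzyme wells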
mIAP inh confirm: mouse IAP inhibition confirmation | shares compounds with mIAP block | inhibition, % at 10 µM | purified mouse IAP, CDP-Star luminescence, 30 min | actives 4.7% (n = 11,000);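 active means inhibition of at least 40% at 10 µM in either of the two replicates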;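 further: plate controls were DMSO wells with enzyme for no effect and buffer wells lacking enzyme for full effect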
* = called active by the depositor; i = inactive; / = no result shown. Sampled rows, rich in hits. Any-hit rate of the full collection: about 0.79%.

SMILES | bIAP activator | hIAP block | mIAP block | hIAP act | bIAP inhibitor | mIAP act | mIAP inh confirm
COC(=O)c1ccc2c(=O)[nH]c(COC(=O)CCC(=O)c3ccc(Cl)cc3)nc2c1 | / | -7 | -2 | 1.1 | / | 1 | /
O=c1[nH]n2c(=O)c3c([nH]c2c1N=Nc1cccc(Cl)c1)CCC3 | 1.2 | / | / | / | -24 | / | /
Cc1cccc(NC(=S)NC(=O)/C=C/c2ccco2)c1 | 1 | -21 | 17 | 1.2 | -2 | 0.83 | /
O=C(Nc1cccc(C(=O)O)c1)/C(=C\c1ccccc1)NC(=O)c1ccccc1 | 1 | -4 | 1 | 1 | 4 | 0.99 | /
O=C(O)C1Nc2c(O)cc(Cl)c([N+](=O)[O-])c2C2C=CCC12 (configuration not stated) | 0.8 | -10 | 75* | 1.1 | 17 | 0.25 | 79*
Cc1ccc(C)c(CN2CCC(CNC(=O)Nc3ccc(F)c(Cl)c3)CC2)c1 | / | -54 | -235 | 1.5 | / | 3.4* | -98
O=C(O)CCN1C(=O)/C(=C\c2ccc(-c3nc4ccccc4s3)o2)SC1=S | 0.4 | -19 | 53* | 1.2 | / | 0.47 | 62*
C=CCn1c(SCC(=O)c2ccc(O)c(O)c2)nnc1-c1cccc(OC)c1 | / | 9 | 41* | 0.91 | / | 0.59 | 46*
O=C(NCCOc1ccccc1F)C1CCC(=O)N(CCc2cccc(F)c2)C1 (configuration not stated) | / | -2 | -5 | 1 | / | 1.1 | /
Cc1onc(-c2ccccc2)c1CNC(=O)Nc1cccc(Cl)c1 | / | -26 | -302 | 1.3 | / | 4* | -133
O=C1/C(=C\c2ccc(O)cc2)SC(=S)N1/N=C/c1ccc(O)cc1 | / | 16 | 49* | 0.84 | / | 0.51 | 57*
CCCCOc1ccc(NC2=NC3(CCCCC3)N=C(N)N2)cc1 | 4.6* | 2 | -376 | 0.98 | -365 | 4.8* | -453
O=c1oc(/C=C/c2ccco2)nc2sc3c(c12)CCC3 | 0.9 | -10 | 63* | 1.1 | 14 | 0.37 | 62*
COc1cc(NC(=O)NCC2CCN(Cc3ccccc3F)CC2)cc(OC)c1 | / | -32 | -208 | 1.3 | / | 3.1* | -167
O=[N+]([O-])c1ccc(Cl)c2c1C1C=CCC1C(c1ccccn1)N2 (configuration not stated) | 0.8 | 3 | 19 | 0.97 | 18 | 0.81 | /
OC1CCC(NC(=S)Nc2ccc(SC(F)F)cc2)CC1 (configuration not stated) | 0.9 | -7 | -10 | 1.1 | 13 | 1.1 | /
CCOC(=O)[C@@H]1[C@H]2COc3ccccc3[C@H]2N2C(=O)N(c3ccc(Br)cc3)C(=O)[C@]12C | / | 0 | 4 | 1 | / | 0.96 | /
CC(/C=N/n1c(-c2ccco2)n[nH]c1=S)=C\c1ccco1 | 0.8 | 7 | 50* | 0.93 | 18 | 0.5 | 52*
C[C@H](CO)N1C[C@H](C)[C@@H](CN(C)C(=O)NC2CCCCC2)Oc2ccc(NC(=O)Nc3ccccc3)cc2C1=O | / | 10 | -159 | 0.9 | / | 2.6* | -100
O=C(/C=C/c1cc(Br)ccc1O)c1ccco1 | / | 9 | 3 | 0.91 | / | 0.97 | /
Cc1cccc(NC(=S)NC2CCCC2)c1 | 1.1 | -5 | -14 | 1.1 | -9 | 1.1 | /
Cc1cc(O)c2c(c1)C(=O)c1cc(O)cc(O)c1C2=O | / | 0 | 18 | 1 | / | 0.82 | /
CCOc1ccc(NC(=S)NC(=O)/C=C/c2ccco2)cc1 | / | -7 | 9 | 1.1 | / | 0.91 | /
C[C@H](CO)N1C[C@H](C)[C@H](CN(C)Cc2ccc(Oc3ccccc3)cc2)Oc2ccc(NC(=O)Nc3cccc4ccccc34)cc2CC1=O | / | 0 | -176 | 1 | / | 2.8* | -103
CCn1c(SCC(=O)NC2CC2)nnc1-c1ccc(OC)cc1 | / | -7 | -2 | 1.1 | / | 1 | /
SMILES | bIAP activator | hIAP block | mIAP block | hIAP act | bIAP inhibitor | mIAP act | mIAP inh confirm
Nc1ncnc2oc(-c3ccco3)c(-c3ccco3)c12 | 0.9 | 14 | 71* | 0.86 | 8 | 0.29 | 75*
Cc1ccc(C(=O)OCC(=O)Nc2ccccc2C(F)(F)F)cc1S(=O)(=O)N1CCCCC1 | / | 2 | 6 | 0.97 | / | 0.94 | /
O=C(/C=C/c1ccc(O)c(O)c1)OC(Cc1ccc(O)c(O)c1)C(=O)O (configuration not stated) | / | 31 | 77* | 0.69 | / | 0.23 | 78*
Cc1ccc(S(=O)(=O)/N=C2/NC(=O)/C(=C\c3cc(Br)cc(Br)c3O)S2)cc1 | / | 3 | 43* | 0.97 | / | 0.57 | 49*
COc1ccc(CNc2ccc(C)c(C)c2)cc1 | 0.9 | -4 | -1 | 1 | 8 | 1 | /
O=C(N/N=C/c1ccc([N+](=O)[O-])o1)c1cc2ccccc2o1 | / | 7 | 40* | 0.93 | / | 0.6 | 59*
Cc1cc(C)c(S(=O)(=O)Nc2ccc(O)c(Sc3ncn[nH]3)c2)cc1C | / | -3 | 79* | 1 | / | 0.21 | 86*
O=C(NCC1CCN(Cc2cccc(Cl)c2)CC1)Nc1ccccc1Cl | / | -58 | -173 | 1.6 | / | 2.7* | -118
C[C@H]1C(c2ccc(F)cc2)=NN(c2ccccc2)[C@@H]1CO | / | / | -59 | / | / | 1.6 | /
CC(C)(C)c1ccc(OC(=O)c2cccnc2)cc1 | 0.9 | -5 | -4 | 1 | 6 | 1 | /
COc1cccc(C(C)NC(=O)Nc2cccc(C(F)(F)F)c2)c1 (configuration not stated) | 0.8 | -50 | -426 | 1.5 | 15 | 5.3* | -284
Cc1ccc(CNC(=O)C2(NC(=O)Nc3ccc(C)cc3)CCCCC2)cc1 | 1.1 | 4 | i | 0.96 | -7 | 6.6* | -198
Cc1ccc(N/C(N)=N/c2nc(C)cc(N3CCCCC3)n2)c(C)c1 | 8.4* | -207 | -270 | 3.1* | i | 3.7* | -322
C/C(=N\NC(=O)Cc1ccc(Cl)cc1)c1cccnc1 | / | -7 | 3 | 1.1 | / | 0.97 | /
CC(C(=O)O)N1C(=O)/C(=C/C=C/c2ccco2)SC1=S (configuration not stated) | 0.6 | 0 | 54* | 1 | 41 | 0.46 | 58*
OCC[C@H]1C[C@H](O)[C@@H](O)[C@]2(Cc3ccccc3CCO2)O1 | / | 4 | -1 | 0.96 | / | 1 | /
O=c1ccc2c(-c3ccccc3)c3ccc(O)cc3oc-2c1 | / | 14 | 19 | 0.86 | / | 0.81 | /
O=C(NCc1ccccc1)c1c(Cl)nc(Cl)c(Cl)c1Cl | / | 5 | 4 | 0.95 | / | 0.96 | /
